Experiments:
Rattus norvegicus [1] = assay: Antiplatelet activity in Wistar rat assessed as inhibition of ADP-induced platelet aggregation at 3 mg/kg, po measured after 2 hrs by Born's method; format: functional; set-up: scale not given: the % may be the effect or the level left
Procedure, shortened: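 Oral dosing at 3 mg/kg, CMC as vehicle, groups of 10 rats. At 2 h the rats were anesthetized with pentobarbital sodium and blood was drawn from the abdominal aorta. Ex vivo aggregation was induced with ADP 1.2 μM and read on an aggregometer (Born's method). Values are mean ± SD, n = 10, statistics versus vehicle.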

Liver microsomes [2] = assay: Drug metabolism in rat liver microsomes assessed as NADPH-dependent active metabolite glutathione adducts 3 formation at 20 uM after 30 mins by LC-MS/MS analysis; format: ADME, Microsome; conditions: 0.5 h
Procedure, shortened: (§1)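 Pooled SD rat liver microsomes (1.0 mg/mL protein) with compound 20 μM (diluted from 10 mM DMSO stock), NADPH 1.0 mM and glutathione 10 mM in 100 mM potassium phosphate pH 7.4. Incubated 30 min at 37 °C; controls lacked NADPH. Quenched with ice-cold 10% TCA and centrifuged. Supernatant analysed by LC-MS/MS (phenyl column, positive ESI), monitoring AMGS adducts at m/z 661 (SIM).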

Rattus norvegicus [3] = assay: AUC (0 to infinity) in Sprague-Dawley rat […] at 24 umol/kg, po; format: ADME, organism-based, Plasma; set-up: dose 24 umol/kg, route oral, time infinity; conditions: in vivo
Liver microsomes [4] = assay: Drug metabolism in rat liver microsomes assessed as NADPH-dependent active metabolite glutathione adducts 2 formation at 20 uM after 30 mins by LC-MS/MS analysis; format: ADME, Microsome; conditions: 0.5 h; procedure, shortened: as §1
Liver microsomes [5] = assay: Drug metabolism in rat liver microsomes assessed as NADPH-dependent active metabolite glutathione adducts 4 formation at 20 uM after 30 mins by LC-MS/MS analysis; format: ADME, Microsome; conditions: 0.5 h; procedure, shortened: as §1
Liver microsomes [6] = assay: Drug metabolism in rat liver microsomes assessed as NADPH-dependent active metabolite glutathione adducts formation at 20 uM after 30 mins by LC-MS/MS analysis in presence of NADPH and GSH; format: ADME, Microsome; conditions: 0.5 h; procedure, shortened: as §1
Rattus norvegicus [7] = assay: Tmax in Sprague-Dawley rat assessed as clopidogrel thioacetate level at 24 umol/kg, po; format: ADME, organism-based; conditions: in vivo
Rattus norvegicus [8] = assay: Cmax in Sprague-Dawley rat assessed as clopidogrel thioacetate level at 24 umol/kg, po; format: ADME, organism-based; set-up: dose 24 umol/kg, route oral; conditions: in vivo
Rattus norvegicus [9] = assay: Half life in Sprague-Dawley rat assessed as clopidogrel thioacetate level at 24 umol/kg, po; format: ADME, organism-based; conditions: in vivo
Liver microsomes [10] = assay: Drug metabolism in rat liver microsomes assessed as NADPH-dependent active metabolite glutathione adducts 1 formation at 20 uM after 30 mins by LC-MS/MS analysis; format: ADME, Microsome; conditions: 0.5 h; procedure, shortened: as §1
[11] = Toxicity in beagle dog assessed as maximum tolerated dose; format: organism-based, Canis lupus familiaris; conditions: in vivo
Procedure, shortened: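 Single-dose oral study in beagle dogs, run in a GLP laboratory. Both the no-observed-adverse-effect level and the maximal tolerated dose were determined.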

Mus musculus [12] = assay: Toxicity in mouse assessed as tissue injury at 5000 mg/kg, po measured after 14 days; format: organism-based; set-up: dose 5000 mg/kg, route oral; conditions: in vivo, 336 h
Procedure, shortened: (§2)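 Single-dose study in a GLP laboratory. Deaths were recorded, and the liver and other organs were assessed for injury or adverse effects.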

[13] = Toxicity in beagle dog assessed as no-observed adverse effect level; format: organism-based, Canis lupus familiaris; conditions: in vivo
Mus musculus [14] = assay: Toxicity in mouse assessed as mortality at 5000 mg/kg, po measured after 14 days; format: organism-based; set-up: dose 5000 mg/kg, route oral; conditions: in vivo, 336 h; procedure, shortened: as §2
Mus musculus [15] = assay: Toxicity in mouse assessed as liver injury at 5000 mg/kg, po measured after 14 days; format: organism-based; set-up: dose 5000 mg/kg, route oral; conditions: in vivo, 336 h; procedure, shortened: as §2

Row | SMILES | Activity (Rattus norvegicus [1]) [%] | other results
1 | CCC(=O)Oc1cc2c(s1)CCN([C@H](C(=O)OC)c1ccccc1Cl)C2 | 46.7 | –
2 | CCCC(=O)Oc1cc2c(s1)CCN([C@H](C(=O)OC)c1ccccc1Cl)C2 | 52.8 | –
3 | COC(=O)[C@H](c1ccccc1Cl)N1CCc2sc(OC(=O)C(C)(C)C)cc2C1 | 63.4 | –
4 | CCC(C)(C)C(=O)Oc1cc2c(s1)CCN([C@H](C(=O)OC)c1ccccc1Cl)C2 | 70 | –
5 | COC(=O)[C@H](c1ccccc1Cl)N1CCc2sc(OC(=O)c3ccccc3)cc2C1 | 60.1 | –
6 | COC(=O)[C@H](c1ccccc1Cl)N1CCc2sc(OC(=O)c3ccc([N+](=O)[O-])cc3)cc2C1 | 75.6 | –
7 | COC(=O)[C@H](c1ccccc1Cl)N1CCc2sc(OC(=O)c3ccc(OC)cc3)cc2C1 | 82.6 | –
8 | COC(=O)[C@H](c1ccccc1Cl)N1CCc2sc(OC(=O)c3ccccc3OC(C)=O)cc2C1 | 77.9 | –
9 | COC(=O)[C@H](c1ccccc1Cl)N1CCc2sc(OC(=O)Cc3ccccc3)cc2C1 | 53.8 | –
10 | COC(=O)[C@H](c1ccccc1Cl)N1CCc2sc(OC(=O)/C=C/c3ccccc3)cc2C1 | 84.7 | –
11 | COC(=O)[C@H](c1ccccc1Cl)N1CCc2sc(OC(=O)c3cccnc3)cc2C1 | 45.1 | –
12 | COC(=O)Oc1cc2c(s1)CCN([C@H](C(=O)OC)c1ccccc1Cl)C2 | 38.6 | –
13 | CCOC(=O)Oc1cc2c(s1)CCN([C@H](C(=O)OC)c1ccccc1Cl)C2 | 53 | –
14 | COC(=O)[C@H](c1ccccc1Cl)N1CCc2sc(OC(=O)OC(C)C)cc2C1 | 50.2 | –
15 | COC(=O)[C@H](c1ccccc1Cl)N1CCc2sc(OC(=O)OCC(C)C)cc2C1 | 65.6 | –
16 | COC(=O)[C@H](c1ccccc1Cl)N1CCc2sc(OC(=O)OCc3ccccc3)cc2C1 | 72.2 | –
17 | COC(=O)[C@H](c1ccccc1Cl)N1CCc2sc(OC(=O)COc3ccccc3)cc2C1 | 75.4 | –
18 | COC(=O)[C@H](c1ccccc1Cl)N1CCc2sc(OC(=O)N(C)C)cc2C1 | 67.7 | –
19 | COC(=O)[C@H](c1ccccc1Cl)N1CCc2sc(OC(=O)N3CCCC3)cc2C1 | 80.9 | –
20 | COC(=O)[C@H](c1ccccc1)N1CCc2sc(OC(C)=O)cc2C1 | 81.1 | –
21 | COC(=O)[C@H](c1ccccc1F)N1CCc2sc(OC(C)=O)cc2C1 | 62.9 | –
22 | COC(=O)[C@@H](c1ccccc1Cl)N1CCc2sc(OC(C)=O)cc2C1 | 68.4 | –
23 | COC(=O)C(c1ccccc1Cl)N1CCc2sc(OC(C)=O)cc2C1 (racemic) | 63.7 | –
24 | COC(=O)[C@H](c1ccccc1Cl)N1CCc2sccc2C1.O=S(=O)(O)O [CLOPIDOGREL BISULFATE] | 73.7 | –
25 | COC(=O)[C@H](c1ccccc1Cl)N1CCC2SC(=O)C=C2C1 (stereo not given in full) [CLOPIDOGREL THIOLACTONE] | 48.6 | –
26 | COC(=O)[C@H](c1ccccc1Cl)N1CCc2sccc2C1 [CLOPIDOGREL] | – | Drug metabolism (Liver microsomes [2]): Active; AUC (Rattus norvegicus [3]): 32.2 ng·h/mL; Drug metabolism (Liver microsomes [4]): Active; Drug metabolism (Liver microsomes [5]): Active; Drug metabolism (Liver microsomes [6]): Active; Tmax (Rattus norvegicus [7]): 0.583 h; Cmax (Rattus norvegicus [8]): 6.93 ng/mL; t1/2 (Rattus norvegicus [9]): 2.48 h; Drug metabolism (Liver microsomes [10]): Active
27 | CC(=O)Oc1cc2c(s1)CCN(C(C(=O)C1CC1)c1ccccc1F)C2 (stereo not given) [PRASUGREL] | 32.1 | –
28 | COC(=O)[C@H](c1ccccc1Cl)N1CCc2sc(OC(C)=O)cc2C1 [SUMECIGREL] | 34.6 | Drug metabolism (Liver microsomes [2]): Active; AUC (Rattus norvegicus [3]): 211 ng·h/mL; MTD [11]: > 2000 mg/kg; Drug metabolism (Liver microsomes [4]): Active; Drug metabolism (Liver microsomes [5]): Active; Activity (Mus musculus [12]): Non-toxic; NOAEL [13]: 300 mg/kg; Drug metabolism (Liver microsomes [6]): Active; Activity (Mus musculus [14]): Non-toxic; Tmax (Rattus norvegicus [7]): 1.17 h; Cmax (Rattus norvegicus [8]): 67.2 ng/mL; t1/2 (Rattus norvegicus [9]): 2.19 h; Activity (Mus musculus [15]): Toxic; Drug metabolism (Liver microsomes [10]): Active
